# Results from the RNAGym collection of RNA variant scans (doi:10.1126/science.aae0568).
# Fewer inactive variants are shown than the library holds.
# B1: tRNA (parent)
# chain: GUUCCGUUGGCGUAAUGGUAACGCGUCUCCCUCCUAAGGAGAAGACUGCGGGUUCGAGUCCCGUACGGAACG
# Variants of: B1
# Assay: yeast fitness relative to wild type (ratio to wild type); higher = fitter; tRNA-Arg(CCU), competitive growth, 37 C, YPD
# Procedure, shortened: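 Start and end populations of a pooled competition were compared by 100-nucleotide paired-end sequencing of gene amplicons. The Saccharomyces cerevisiae strains carried tRNA-Arg(CCU) gene variants at the native genomic locus, synthesised with a 3% per-site mutation rate at 69 sites, and competed in YPD at 37°C for 24 hours in six parallel replicates. Darwinian fitness relative to wild type was based on the change in genotype frequencies. Genotypes required ≥ 100 starting reads, and estimates < 0.5 were set to 0.5.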
row,Variant,yeast fitness
1,G6A C11A A14C U19C U32A A42C U54C C61U G68C,≤ 0.5
2,C5U U19G U53A,0.529
3,C22U C46A G58C C66U,≤ 0.5
4,C29U C30U U59A G63C,≤ 0.5
5,C34U G56A A70G,≤ 0.5
6,G44A G56C,0.585
7,C5G A21G G44A,0.59
8,A21G G39A U54C,0.589
9,U2A A15C G58C U64C,0.53
10,U3A A36U A57G G63C,0.681
11,A14G C24G C66U,≤ 0.5
12,G9U A70C,1.13
13,G12C C30U A70U,≤ 0.5
14,G6C C22G A37U A43G C62G,0.509
15,C30G A42C U59A C60U,0.507
16,U13C U47C C62U C66U,≤ 0.5
17,C22G G58A,1.07
18,A14U U26G G56A A65G C66U,≤ 0.5
19,G10U A42U,0.775
20,C4G U8C,0.89
21,C4G C5U C30U G39A,≤ 0.5
22,C4A G9C C11G C30A C55A C62A,≤ 0.5
23,C4A U32C C46A,0.697
24,C4U C24G U26A U28G U32A,≤ 0.5

row,Variant,yeast fitness
1,C11U A20G G48A C55G A57U,≤ 0.5
2,C5U G25A A45G G50C A69C,≤ 0.5
3,U54C U64C,0.758
4,A15C A43U G67A,0.535
5,G17C U47G,≤ 0.5
6,G23A C30U U35C C62A,≤ 0.5
7,U19G C34A G50A,≤ 0.5
8,U26A C49U,0.865
9,A14U C62G,0.692
10,C5U G68C A69U,≤ 0.5
11,U8C C55U G58A,≤ 0.5
12,G10C A14G C27U G38A C46G,≤ 0.5
13,C34A G50A,0.742
14,A21G A42U G67A,0.54
15,C29G C34A,0.585
16,C11U A36U A70U,0.694
17,G18A A21U U32A C62G A65G,≤ 0.5
18,U19C C27A C30G A45C,≤ 0.5
19,C29A G51A C55A G56C A65U,≤ 0.5
20,C5U G12A C29U,0.565
21,C24U C49G G56C G58A G67A,≤ 0.5
22,G6C C22A G41A G44C C49U,≤ 0.5
23,U7G U13A,0.898
24,U2C C46G A65C,0.678

row,Variant,yeast fitness
1,A14C A21U A42C G58C,≤ 0.5
2,C30G U32C,0.708
3,C4U G6A U13C U28C,0.616
4,C5A G17A G25A G48C,≤ 0.5
5,U26G C49G,0.851
6,C29A A37G C55A,≤ 0.5
7,U7G C22G G50A,0.514
8,C22A U35G,0.631
9,C4U C11G C22G C62U,≤ 0.5
10,C5A C11G G41C C49U,≤ 0.5
11,U16G U26G A36G G68C,0.629
12,U8A C30G G56C A57G G68A A69C,≤ 0.5
13,C11G C29U A36C A42G C46G,≤ 0.5
14,G18A G23A C33A U64C,0.789
15,C4U C30A G63A,0.828
16,C29U A70C,0.867
17,G48A C55U A70G,≤ 0.5
18,C11U G63A,0.903
19,C5G G9A A43G G48C,≤ 0.5
20,U13C G23C C30G A65C,≤ 0.5
21,A15G G23C,0.712
22,C33U G38C,0.609
23,C24U C29A C33U,≤ 0.5
24,A14C A20G,0.647

row,Variant,yeast fitness
1,G25A C33G A42G G50A G52A,≤ 0.5
2,A15U C31U A70G,0.629
3,G6A A45G G67U,0.687
4,A40U A45U C49U,0.63
5,U3C C27U C33U C61A,≤ 0.5
6,A20G G25A C34A A36G G50C,≤ 0.5
7,U2A A20C C33G C46U A70G,≤ 0.5
8,C24U G58A C60G,0.897
9,C11U C49G C62U,≤ 0.5
10,U3G A20C G44C C61U,0.606
11,C4U A40U G58C,0.734
12,U8C A14U,0.805
13,G9C A14C U19G A42U,≤ 0.5
14,C22U U26A G67C,≤ 0.5
15,A15U A69C,0.77
16,C24A C31U U53A,0.786
17,C4U A42G G58A,0.717
18,C4U G9A,0.927
19,G6A U32A,0.809
20,C5U C24U A36G C46A U47C C55A G67A,≤ 0.5
21,U7A G9C G17C C34A G44A C46U G68A,≤ 0.5
22,G9A C24U U32G,≤ 0.5
23,C55U A65U,0.794
24,C27A C29U G48A G68C,≤ 0.5

row,Variant,yeast fitness
1,C30U A36G G44A,0.638
2,C4G A15G C22G G23A C49A,≤ 0.5
3,C24U A37G A45U C55U,0.708
4,C62U C66U,1.06
5,U16G C62A,0.643
6,C5A A21U C24U C27G A70G,≤ 0.5
7,G12C C33A,0.682
8,C4G C11A C31U A40C,≤ 0.5
9,G44A U47C,0.979
10,G9A C11U C66U,0.779
11,C24U G48A G51A,0.665
12,U3C A21C,0.831
13,G12A A43U A45C G67C,0.542
14,G6A U8C U19A U53C,≤ 0.5
15,U19A C46U C49G,1.07
16,G6A A36U C66U,0.536
17,C4G U8C A37U A42C C66G,≤ 0.5
18,A36C A37C U53G,≤ 0.5
19,C5G A15C G58A G67C,≤ 0.5
20,C49G G52A C61G,0.534
21,C22U G52A C60U,0.598
22,U8A A36U C55G G58A U59C A69C,≤ 0.5
23,A14G A20C C31G A45U G48C,≤ 0.5
24,U19C A70C,1.03

row,Variant,yeast fitness
1,G9A C31A U47C G67A,≤ 0.5
2,C34G C61U A70U,0.639
3,A21U A37U,0.672
4,C33G C34G C62U,≤ 0.5
5,U13A U19C A20U C29G C33G A37G C49U C66U,0.601
6,C34G G52A C62U,0.6
7,U8C A43C C66G,≤ 0.5
8,G10C G51C A65C C66U,≤ 0.5
9,C5A C46A G56C G68A A70G,≤ 0.5
10,U19A A43U A45C G67C,≤ 0.5
11,U19C G23A G38A,0.634
12,G48A C49G C60G,0.576
13,A36G U47A,0.789
14,G10U C31U,0.78
15,C24G G50A C55U A69C A70U,≤ 0.5
16,C24U C31G C60A U64C,≤ 0.5
17,A36U A40U A57U G63A,≤ 0.5
18,U32G G58A,0.609
19,C31A A57U,0.626
20,A15U C29A C34G C62U G68A,0.616
21,C34U A40C C62U A65U,≤ 0.5
22,U16A A20C,1.02
23,G23A C49A U59C C62U A65U A70C,0.524
24,C4U C30U C34U,≤ 0.5

row,Variant,yeast fitness
1,A15C U32A A65C,≤ 0.5
2,C5U G44C G68U,0.663
3,C31U A70C,1.05
4,C5A A40C C46U G52C,0.547
5,G48A C61G C62U,≤ 0.5
6,U7C U8A C62U,≤ 0.5
7,A45G U53G C66U A69U,≤ 0.5
8,U7A C29U A57C,≤ 0.5
9,G10A U19A G44C,0.54
10,U3A U13C C49G,≤ 0.5
11,U8C A36U,0.647
12,C29U G41C C49A,0.62
13,C29A G39A,0.725
14,C5U C29A G39C G63A U64C A69C,≤ 0.5
15,C4G U16C G41C C62U,≤ 0.5
16,A14U A37U U47A,0.632
17,G25C C33U U47G C49U G52C,≤ 0.5
18,U2C C55U,0.792
19,C11A U32C C49U,0.606
20,C27U A40G U64A,≤ 0.5
21,G6A C31G A40U,0.688
22,U2A C4A C5G A36G G67A,≤ 0.5
23,C31A G48C C61A A70G,≤ 0.5
